Shown are actives, neighbours in structure and some others; about 5.1% of the full set was active somewhere.
APP 5'UTR act: APP 5'UTR luciferase reporter activation | SH-SY5Y APP 5'UTR luciferase reporter, luminescence; zero percent = DMSO vehicle wells | activation, % at 2 µM | actives 1% (n = 190,000) | AID 1276;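 active means activation above a set limit, based on mean plus 3 SD of controls, cut at about 140% in these data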
STAT1 inh: inhibitors of IFN-gamma induced STAT1 signaling; AID 920; NIH 3T3 STAT1-luciferase reporter, luminescence; inhibition, % at 5.5 µM; actives 0.35% (n = 200,000);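 active means inhibition above a set limit, the mean inhibition across all tested compounds plus 3 SD, cut at about 34% in these data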;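 further: 0% = IFN-gamma with DMSO and 100% = IFN-gamma with 300 µM nifuroxazide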
STAT3 blocker: inhibitors of IL-6 induced STAT3 signaling. inhibition, % at 5.5 µM. actives 0.89% (n = 190,000). AID 862. U3A cells, IL-6 STAT3-luciferase reporter, luminescence; host cell line lacks STAT1;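 active means inhibition above the mean inhibition across all screened compounds plus 3 SD, cut at about 44% in these data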;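 further: 0% = DMSO only wells and 100% = 100 µM nifuroxazide control wells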
STAT1 act: increases IFN-gamma driven STAT1 reporter signal | activation (% of control), % at 5.5 µM | actives 2.6% (n = 200,000) | NIH 3T3 STAT1-luciferase reporter, luminescence; 100% = IFN-gamma alone, no compound | AID 932;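 active means activation above the screen-wide mean activation plus 3 SD, cut at about 130% in these data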;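 further: raw ratio to IFN-gamma control signal so 100% means no change and 0% no light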
NF-kB neuron act: raises NF-kB expression in human neuronal cells; NF-kB reporter expression; stronger effect = higher value; fold change at 12.5 µM; actives 1.6% (n = 190,000); in the data active means fold change above about 3.3
STAT3 activator: increases IL-6 driven STAT3 reporter signal; actives 0.91% (n = 190,000); U3A cells, IL-6 STAT3-luciferase reporter, luminescence; 100% = signal with IL-6 EC80 alone; activation (% of control), % at 5.6 µM;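 active means activation above the screen-wide mean of compound activation plus 3 SD, cut at about 130% in these data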;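 further: 0% = background luminescence of wells with medium and substrate only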
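Detection: reporter luminescence signal / Assay system: STAT1-lacking human U3A cells, STAT3 luciferase reporter / Incubation: compound pre-incubation 1 h before IL-6, then 6 h stimulation at 37 °C / Control set: IL-6-only high control / Read-out: % activation relative to IL-6 control / Probe or stimulus: Interleukin-6, 33 ng/mL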
* hit, by the source's call; nt = no result shown.

SMILES | APP 5'UTR act | STAT1 inh | STAT3 blocker | STAT1 act | NF-kB neuron act | STAT3 activator
Cc1ccc(-n2nc(C)cc2NC(=O)CC#N)cc1 | -4 | 6 | 7 | 93 | 1.2 | 99
CC(=O)c1cccc(NC(=S)NC(=O)c2ccc(Br)cc2)c1 | 7 | -24 | -11 | 121 | 1.7 | 107
CN(C)c1oc(-c2ccc(Cl)cc2)nc1S(=O)(=O)c1ccccc1 | -13 | -34 | 13 | 131* | 0.97 | 92
Fc1cccc(F)c1CSc1nc2ccccc2[nH]1 | 156* | -48 | 11 | 145* | 7.2* | 89
C(=C\c1nc(-c2cccnc2)no1)/c1ccccc1 | 123 | -50 | 18 | 145* | 1.2 | 86
C/C(N)=C(/C#N)C(=O)CSc1nc2ccc(C)cc2[nH]1 | 141* | -52 | -17 | 150* | 4.3* | 118
CC(C)C(=O)Nc1cccc(-c2cn3ccsc3n2)c1 | -1 | -16 | 10 | 116 | 1.2 | 94
O=C(N/N=C/c1cccc(O)c1)c1csc2ccccc12 | 14 | -2 | 8 | 102 | 1.6 | 93
C/C(=C\C(=O)N1CCc2ccccc21)C(=O)O | -11 | 6 | -13 | 94 | 1.1 | 118
Cc1ccsc1/C=C/C(=O)O | -8 | -3 | 8 | 101 | 0.83 | 95
O=C(CCS(=O)(=O)CCN1CCOCC1)NCNC(=O)CCS(=O)(=O)CCN1CCOCC1 | 3 | -5 | 1 | 104 | 1.1 | 104
CCOC(=O)CC(=O)CSc1ncnc2c1cnn2-c1ccccc1 | 45 | -47 | 11 | 143* | 3.8* | 94
Brc1ccc2nc(N3CCN(c4ccccc4)CC3)sc2c1 | 132 | -36 | 9 | 129* | 2 | 97
O=C(NC1CCCC1)C1CCCN1C(=O)Nc1ccccc1 (stereo unspecified) | -6 | -4 | 1 | 104 | 0.98 | 104
CCN(CC)CCn1c(NC(=O)c2ccc(Cl)cc2)nc2ccccc21 | 15 | -16 | -42 | 114 | 1.2 | 136*
Cc1cc2nc(-c3ccc(SCC(=O)N4CCc5ccccc54)nc3)[nH]c2cc1C | 110 | -44 | -36 | 139* | 1.5 | 138*
CC(C)Cc1ccc(/C=C/C(=O)NC2CC2)cc1 | 63 | -53 | -7 | 147* | 3.2 | 109
O=C(/C=C/NNC(=O)c1ccc(Cl)cc1)c1ccccc1 | 1 | -36 | -2 | 133* | 0.91 | 105
COc1ccc(/C=N/NC(N)=S)cc1OC(=O)c1cccc2ccccc12 | 19 | -36 | 15 | 130* | 0.91 | 95
CCOC(=O)c1cc(-c2ccc(OC)cc2OC)nn1-c1ccc(C(=O)O)cc1 | 10 | -6 | 8 | 105 | 1.1 | 98
COc1ccc2oc(=O)c(-c3csc(Nc4ccc(O)cc4)n3)cc2c1 | -7 | -17 | 21 | 116 | 3.6* | 88
CCN1CCCC1CNC(=O)c1ccc(N2CCOCC2)c(NS(=O)(=O)c2ccc(OC)cc2)c1 (stereo unspecified) | 0 | -2 | 4 | 100 | 2.1 | 99
Cn1c(O)c(N=NC(=O)c2ccccc2O)c2ccccc21 | 216* | -34 | -24 | 130* | 3.1 | 125
CCOc1cc(Br)ccc1S(=O)(=O)NCc1ccccc1 | -1 | 3 | 14 | 97 | 1.4 | 93
Cc1cccc(NC(=S)NNC(=O)c2csc(C(C)C)c2)c1 | 131 | -36 | -2 | 124 | 2.4 | 105
SMILES | APP 5'UTR act | STAT1 inh | STAT3 blocker | STAT1 act | NF-kB neuron act | STAT3 activator
CC(=O)NS(=O)(=O)c1ccc(NC(=O)c2ccccn2)cc1 | -9 | 2 | 8 | 99 | 1.2 | 101
Cc1ccc(C(=O)Cn2nnc3ccccc32)cc1C | 119 | -47 | -2 | 143* | 4.1* | 102
COc1ccc(CC(=O)Nc2cccc(-c3nnc(-c4ccccc4)o3)c2)cc1OC | 13 | 5 | 40 | 96 | 0.61 | 70
CCCCNc1ncnc2c1cnn2-c1ccccc1 | 102 | -38 | 27 | 134* | 5.7* | 83
Cc1ccc(N(C(=O)c2csnn2)C(C(=O)NC(C)(C)C)c2cccnc2)cc1 (stereo unspecified) | -10 | -1 | 4 | 99 | 1.3 | 99
Cn1c(=O)c(C(=O)Nc2cccnc2)c(O)c2ccccc21 | 8 | -15 | -36 | 114 | nt | 134*
COc1cc2[nH]c3c(=O)n4c(nc3c2cc1OC)SCCC4 | 22 | 48* | 77* | 56 | 0.89 | 36
COc1ccc(-n2cnc3sc(-c4ccccc4)cc3c2=O)cc1 | 120 | -55 | 8 | 149* | 3.5* | 99
NNc1nc2ccc(F)cc2s1 | 104 | -56 | -25 | 150* | 2.1 | 124
CC1CCN(c2oc(-c3ccccc3Cl)nc2C#N)CC1 | 80 | -24 | -12 | 121 | 3.7* | 114
CCOc1cc(CNc2ccc(CNc3ncn[nH]3)cc2)ccc1OCc1ccccc1 | -12 | -8 | -6 | 107 | 1.1 | 104
COc1cc(C(=O)NCCOc2cccc3cccnc23)cc(OC)c1OC | 1 | 17 | 15 | 83 | 1 | 89
COc1cccc(C(=O)/C=C/Nc2ccc(S(=O)(=O)Nc3nc(C)cc(C)n3)cc2)c1 | -9 | 3 | -3 | 97 | 1.2 | 101
O=[N+]([O-])c1cc(/C=N/N2CCCCC2)ccc1Cl | 4 | -35 | 11 | 132* | 3.2 | 94
Cc1ccnc(NC(=O)c2sc3cc(Cl)ccc3c2Cl)c1 | 171* | -12 | 5 | 111 | 3.6* | 100
Cc1ccc2nc(-c3ccc(NC(=O)Cc4cccs4)cc3)[nH]c2c1 | 109 | -50 | 21 | 145* | 2.2 | 87
C(=N\Nc1nc2ccccc2[nH]1)/c1ccc2c(c1)OCO2 | 149* | -46 | 20 | 141* | 4.1* | 91
Cc1cc([N+](=O)[O-])nn1CC(=O)NCc1nc2ccccc2[nH]1 | 5 | -3 | 8 | 102 | 1 | 96
C/C(=N\Nc1ccccn1)c1cccs1 | 76 | -44 | 6 | 137* | 1.1 | 98
CC(C)NC(=O)CCc1nnc(Cc2cccc(C(F)(F)F)c2)o1 | 40 | -46 | -9 | 140* | 2.5 | 112
Cc1ccc(-c2nnc(-c3ccccc3)o2)cc1 | 133 | -30 | 20 | 128 | 7.9* | 84
O=C(CSC(=S)N1CCSCC1)c1ccccc1 | 113 | -40 | 30 | 137* | 6.2* | 80
COc1ccc(N2C(=O)c3ccccc3NC23CCCCC3)cc1 | 135 | -38 | 8 | 135* | 3.1 | 97
Clc1ccc(Nc2ccc(-n3ccnc3)nn2)cc1Cl | 14 | -5 | 18 | 104 | 0.92 | 89
CCOC(=S)SCC(=O)Nc1nc(-c2ccc(Br)cc2)cs1 | -32 | -9 | -6 | 108 | 4.6* | 108
O=C(COC(=O)/C=C/c1ccccc1[N+](=O)[O-])NCC1CCCO1 (stereo unspecified) | 8 | 8 | 1 | 91 | 0.93 | 102
O=C(Nc1ccc([N+](=O)[O-])cc1)C1C(c2ccccc2)=C1c1ccccc1 | 25 | -6 | -26 | 106 | 0.88 | 133*
CCCCCCn1c(NCC)nc2c1c(=O)n(C)c(=O)n2C | -2 | 40* | 67* | 64 | 0.97 | 43
